Measurements taken from ChEMBL document CHEMBL4033789, “Discovery of a New Four-Leaf Clover-Like Ligand as a Potent c-MYC Transcription Inhibitor Specifically Targeting the Promoter G-Quadruplex” (J Med Chem, 2018).
Activity calls are given as the source filed them. No cut-off for these calls is given here.

Legend:
[1] = Stabilization of c-Myc mutant promoter DNA (unknown origin) transfected in human SiHa cells assessed as reduction in gene transcription at 1.25 to 2.5 uM after 24 hrs by dual-luciferase reporter gene assay; assay type: cell-based
Procedure, shortened: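 SiHa cells transfected with psiCHECK2 carrying wild-type or mutant c-MYC promoter driving Renilla luciferase, firefly luciferase on same plasmid; compound added 4 h post-transfection, incubated further at 37 °C; Renilla signal normalized to firefly; three repeats, mean ± SEM.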

[2] = test system: SiHa; assay: Induction of cell cycle arrest in human SiHa cells assessed as upregulation of p15 protein levels after 24 hrs by Western blot analysis; assay type: functional, cell-based
Procedure, shortened: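 SiHa cells (2.0×10^5 per well) treated 24 h, lysed at 4 °C for 30 min, supernatant cleared at 15,000 rpm; protein measured by BCA, 30 µg resolved on 10% SDS-PAGE, transferred to nitrocellulose, blocked in 5% milk/TBS-Tween 1 h, primary antibodies overnight at 4 °C, HRP secondaries 2 h at room temperature.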

[3] = test system: Mus musculus; assay: Toxicity in nude BALB/c mouse xenografted with human SiHa cells assessed as body weight reduction at 5 to 20 mg/kg, ip administered every other day for 24 days; assay type: organism-based; conditions: in vivo, 576 h
Procedure, shortened: (§1)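 BALB/c nude mice, 5 weeks old, implanted subcutaneously in right flank with 1×10^7 SiHa cells; at ~50 mm3 tumor, 10 per group dosed ip every other day for 24 days, saline control; body weight measured daily, viscera weighed at sacrifice; mean ± SEM, Student's t test versus saline.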

[4] = Binding affinity to VEGF promoter G-quadruplex DNA (unknown origin) after 1 min by fluorescence titration method; assay type: ADME
Procedure, shortened: (§2)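 Oligonucleotide stock added stepwise to fixed-concentration compound in 10 mM Tris-HCl pH 7.2, 100 mM KCl; equilibrated ≥1 min after each addition, emission read with excitation at 350 nm. KD from fitting titration data to the Benesi–Hildebrand equation; 1:1 stoichiometry checked by Job plot.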

[5] = Stabilization of VEGF G-quadruplex DNA in human SiHa cells assessed as effect on VEGF mRNA level at 1.25 to 5 uM fter 6 hrs by RT-PCR method; assay type: ADME, cell-based
Procedure, shortened: (§3)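 SiHa cells (2.0×10^5) dosed 6 h; total RNA reverse-transcribed with oligo dT18 primer and M-MLV (42 °C 1 h, 85 °C 5 min); PCR 95 °C 5 min then 30 cycles (95 °C 30 s, 58 °C 30 s, 72 °C 40 s); products checked on agarose gel.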

[6] = Stabilization of hybrid telomeric htg22 G-quadruplex DNA (unknown origin) assessed as effect on melting temperature at 15 uM by circular dichroism spectroscopic assay; assay type: ADME
Procedure, shortened: (§4)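 CD melting of 3 µM annealed G-quadruplex with or without 15 µM ligand in 10 mM Tris-HCl pH 7.2 with 2 mM KCl (50 mM KCl for htg22 and HRAS); read every 5 °C over 25–95 °C, heating 1 °C/min.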

[7] = Stabilization of c-Myc promoter pu22 G-quadruplex DNA (unknown origin) assessed as change in melting temperature at 15 uM by circular dichroism spectroscopic assay; procedure, shortened: as §4
[8] = Stabilization of RET G-quadruplex DNA in human SiHa cells assessed as effect on RET mRNA level at 1.25 to 5 uM fter 6 hrs by RT-PCR method; assay type: ADME, cell-based; procedure, shortened: as §3
[9] = test system: U2OS; assay: Cytotoxicity against human U2OS cells assessed as reduction in cell viability after 24 hrs by MTT assay; assay type: functional, cell-based
Procedure, shortened: (§5)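 Cells seeded at 5.0×10^3 per well, exposed to compound for 24 h; MTT (2.5 mg/mL) added for 4 h, formazan dissolved in DMSO, OD read at 570 nm. Triplicate; IC50 from curves of mean OD against concentration.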

[10] = Stabilization of c-Kit1 promoter G-quadruplex DNA (unknown origin) assessed as effect on melting temperature at 15 uM by circular dichroism spectroscopic assay; assay type: ADME; procedure, shortened: as §4
[11] = test system: Mus musculus; assay: Toxicity in nude BALB/c mouse xenografted with human SiHa cells assessed as viscera weight reduction at 5 to 20 mg/kg, ip administered every other day for 24 days; assay type: organism-based; conditions: in vivo, 576 h; procedure, shortened: as §1
[12] = Binding affinity to 1 uM KRAS promoter G-quadruplex DNA (unknown origin) at 1 uM after 1 min by fluorescence spectroscopic analysis; assay type: ADME
Procedure, shortened: (§6)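 Fluorescence emission spectra of 1 µM compound mixed with 1 µM pre-annealed oligonucleotide (G-quadruplexes folded in 100 mM KCl by heating to 95 °C for 5 min, slow cooling), in Tris-HCl buffer.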

[13] = species: Homo sapiens; assay: Stabilization of c-Myc G-quadruplex DNA in human SiHa cells assessed as decrease in c-Myc protein expression at 1.25 to 5 uM after 24 hrs by Western blot method; assay type: cell-based
Procedure, shortened: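 SiHa cells (2.0×10^5) exposed 24 h, lysed at 4 °C; 30 µg protein per lane on 10% SDS-PAGE, transferred to nitrocellulose, milk-blocked, primary antibody overnight at 4 °C, HRP secondary 2 h at room temperature.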

[14] = test system: BJ; assay: Cytotoxicity against human BJ cells assessed as reduction in cell viability after 24 hrs by MTT assay; assay type: cell-based; procedure, shortened: as §5
[15] = Binding affinity to c-KIT1 promoter G-quadruplex DNA (unknown origin) after 1 min by fluorescence titration method; assay type: ADME; procedure, shortened: as §2
[16] = Stabilization of KRAS promoter G-quadruplex DNA (unknown origin) assessed as effect on melting temperature at 15 uM by circular dichroism spectroscopic assay; assay type: ADME
Procedure, shortened: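 G-quadruplex at 3 µM, with or without 15 µM compound, in 10 mM Tris-HCl pH 7.2 containing 2 mM KCl; CD recorded every 5 °C from 25 to 95 °C at a heating rate of 1 °C/min.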

[17] = test system: SiHa; assay: Induction of apoptosis in human SiHa cells after 24 hrs by Annexin V-FITC/propidium iodide-staining based flow cytometric analysis; assay type: functional, cell-based
[18] = Stabilization of HRAS G-quadruplex DNA in human SiHa cells assessed as effect on HRAS mRNA level at 1.25 to 5 uM fter 6 hrs by RT-PCR method; assay type: ADME, cell-based
Procedure, shortened: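 SiHa cells (2.0×10^5 per well) treated 6 h; total RNA (2 µg) reverse-transcribed with oligo dT18 and M-MLV at 42 °C for 1 h, 85 °C for 5 min; PCR: 95 °C 5 min, then 30 cycles of 95 °C 30 s, 58 °C 30 s, 72 °C 40 s; products checked on agarose gel.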

[19] = test system: SiHa; assay: Cytotoxicity against human SiHa cells assessed as reduction in cell viability after 24 hrs by MTT assay; assay type: functional, cell-based; procedure, shortened: as §5
[20] = Binding affinity to BCL2 promoter G-quadruplex DNA (unknown origin) after 1 min by fluorescence titration method; assay type: ADME; procedure, shortened: as §2
[21] = species: Homo sapiens; assay: Stabilization of c-Myc promoter G-quadruplex DNA in human CA46 cells assessed as downregulation of exon 1 transcriptional level at 1.25 to 5 uM after 6 hrs by RT-PCR analysis; assay type: cell-based
Procedure, shortened: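 RAJI and CA46 cells treated 6 h over a concentration range; total RNA reverse-transcribed (oligo dT18, M-MLV, 42 °C 1 h then 85 °C 5 min); exon 1 and exon 2 amplified by real-time PCR with exon-specific primers, products run on 1% agarose gel; three repeats.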

[22] = Binding affinity to 1 uM c-MYC promoter G-quadruplex pu22 DNA (unknown origin) at 1 uM after 1 min by fluorescence spectroscopic analysis; procedure, shortened: as §6

CCn1c2ccccc2c2cc(-c3nc(-c4ccc(N5CCN(C)CC5)cc4)c(-c4ccc(N5CCN(C)CC5)cc4)n3-c3ccc(OC)cc3)ccc21
Activity [1]: inactive | Activity [2]: Dose-dependent effect | Activity [3]: Non-Toxic | Kd [4]: 0.9 µM | Activity [5]: Not Active | Activity [6]: Not Active | ΔTm [7]: 20 °C | Activity [8]: Not Active | IC50 [9]: 6.8 µM | Activity [10]: Not Active | Activity [11]: Non-Toxic | Activity [12]: Not Active | Activity [13]: Active | IC50 [14]: 15.9 µM | Kd [15]: 0.8 µM | Activity [16]: Not Active | Activity [17]: Dose-dependent effect | Activity [18]: Not Active | IC50 [19]: 3.3 µM | Kd [20]: 0.8 µM | Activity [21]: Active | Activity [22]: Active
